Measurements: paper PMC6347502 (Photochemistry and photobiology, 2018)
Several values for one entry are separate records, joined by “and”; a condition that tells them apart may be missing. Equal entries are not always repeated. Where two headings read alike, the source gives them in different places.

Key:
[1] = aerated MeCN; cited from earlier work
[2] = cited from earlier work
[3] = Nanosecond transient absorption lifetime; type: physicochemical; conditions: degassed MeCN
How it was run: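 Nanosecond laser flash photolysis on MeCN solutions argon-purged for 45 min. Excitation was 355 nm from a Nd:YAG third harmonic (4.1 ns pulse, 1 Hz). Transient difference absorption spectra were recorded and lifetimes taken from signal decays.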

[4] = Singlet oxygen sensitization quantum yield; type: physicochemical
[5] = Steady-state and time-resolved emission; type: physicochemical
How it was run: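 PF₆⁻ salts, 5–20 µM, in MeCN argon-sparged in a long-stem cuvette, or as 4:1 EtOH:MeOH glass frozen in liquid N₂ (77 K). Quantum yields from corrected steady-state spectra relative to [Ru(bpy)₃](PF₆)₂ (0.095 deaerated MeCN at 298 K; 0.38 at 77 K). Lifetimes measured with nitrogen/dye laser excitation at 457 nm, monitored at emission maximum, stroboscopic detection.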

[6] = test system: HL-60 human promyelocytic leukemia cells; test: Cytotoxicity and photocytotoxicity, resazurin cell viability, leukemia cells; type: cell-based
How it was run: (§1)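 HL-60 cells (suspension, RPMI 1640 + 20% FBS) or SK-MEL-28 cells (adherent, EMEM + 10% FBS) were used in log phase at ≥93% viability and equilibrated for 3 h. Chloride salts were diluted in DPBS (1 nM–300 µM; DMSO <0.1%) and incubated 16 h at 37 °C, 5% CO₂. Cells were then kept dark or given 100 J cm⁻² of visible light (400–700 nm, 44 mW cm⁻²) or red LED light (625 nm, 52.5 mW cm⁻²). After 48 h, resazurin was added for 3 h; fluorescence ex 530/em 620 nm. Triplicate. EC50 from sigmoidal dose–response fit; PI = dark/light EC50.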

[7] = UV-vis absorption, molar extinction coefficient at 625 nm; type: physicochemical
How it was run: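 PF₆⁻ salts in spectroscopic-grade MeCN. ε was taken from the slope of absorbance versus concentration over five concentrations, measured in duplicate.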

[8] = test system: pUC19 plasmid DNA; test: DNA photocleavage, plasmid gel mobility shift assay; type: biochemical; conditions: pUC19 20 μM NPs, visible light 14 J cm^−2
[9] = test system: SK-MEL-28 malignant melanoma cells; test: Cytotoxicity and photocytotoxicity, resazurin cell viability, melanoma cells; type: cell-based, human
How it was run: as §1

SMILES | ΦΔ of standard [1] | Φem reference value ([2]; 77 K in frozen 4:1 v/v EtOH:MeOH) | Φem reference value ([2]; 298 K in aerated MeCN) | Φem reference value ([2]; 298 K in deaerated MeCN) | emission lifetime [2] [μs] | τTA, lifetime of nonemissive 3IL state [3] [μs] | ΦΔ (singlet oxygen quantum yield) 298 K ([4]; air-saturated MeCN at 298 K, relative to [Ru(bpy)3](PF6)2) | 1O2 quantum yield (ΦΔ) ([4]; air-saturated MeCN, room temperature) | τem 77 K ([5]; 77 K, EtOH:MeOH (4:1) glass) | Φ (emission quantum yield) 77 K ([5]; 77 K, EtOH:MeOH (4:1) glass, PF6 salt) | τem 298 K ([5]; 298 K, argon-purged MeCN) | Φ (emission quantum yield) 298 K ([5]; 298 K, argon-purged MeCN, PF6 salt) | PI red light, HL60 ([6]; ratio of dark to red-light (625 nm) EC50, HL60) | PI visible light, HL60 ([6]; ratio of dark to visible-light EC50, HL60) | molar absorptivity at 625 nm (ε625 nm) [7] [M⁻¹ cm⁻¹] | MC:NP ratio for complete photocleavage (conversion of Form I to Form II DNA) [8] | PI red light, SKMEL28 ([9]; ratio of dark to red-light (625 nm) EC50, SKMEL28) | PI (phototherapeutic index) visible light, SKMEL28 ([9]; ratio of dark to visible-light EC50, SKMEL28) | EC50 ([9]; read-out: EC50 dark, SKMEL28, SKMEL28, dark) [µM]
F[P-](F)(F)(F)(F)F.F[P-](F)(F)(F)(F)F.[Ru+2].c1ccc(-c2ccccn2)nc1.c1ccc(-c2ccccn2)nc1.c1ccc(-c2ccccn2)nc1 [[Ru(bpy)3](PF6)2] | 0.56 | 0.38 | 0.012 | 0.095 | 0.9 | – | – | – | – | – | – | – | – | – | – | – | – | – | –
F[P-](F)(F)(F)(F)F.F[P-](F)(F)(F)(F)F.[Ru+2].c1ccc(-c2ccccn2)nc1.c1ccc(-c2ccccn2)nc1.c1csc(-c2ccc(-c3cc4cccnc4c4ncccc34)s2)c1 [Compound 2, Ru(bpy)2(phen-2T)PF6] | – | – | – | – | – | 43 | 0.78 | 74–78% and 78% and 74% | 6,600 ns | 0.14 | 1,030 ns | 0.0092 | 19 | 835 | < 100 | 1 | 2 | 150 | 32 ± 1
